Measurements as given in ChEMBL document CHEMBL1148234, “Tricyclic pyridones as functionally selective human GABAA alpha 2/3 receptor-ion channel ligands” (Bioorg Med Chem Lett, 2004).

Legend:
[1] = biological target: T1, GABA-A receptor; alpha-1/beta-3/gamma-2 (Homo sapiens, UniProt P14867+P18507+P28472); assay: Binding affinity at human recombinant gamma-aminobutyric-acid A receptor alpha-1-beta-3-gamma-2 expressed in L(tk) cells by [3H]Ro-151788 displacement.; format: cell-based
T1 sequence (P14867 whole entry): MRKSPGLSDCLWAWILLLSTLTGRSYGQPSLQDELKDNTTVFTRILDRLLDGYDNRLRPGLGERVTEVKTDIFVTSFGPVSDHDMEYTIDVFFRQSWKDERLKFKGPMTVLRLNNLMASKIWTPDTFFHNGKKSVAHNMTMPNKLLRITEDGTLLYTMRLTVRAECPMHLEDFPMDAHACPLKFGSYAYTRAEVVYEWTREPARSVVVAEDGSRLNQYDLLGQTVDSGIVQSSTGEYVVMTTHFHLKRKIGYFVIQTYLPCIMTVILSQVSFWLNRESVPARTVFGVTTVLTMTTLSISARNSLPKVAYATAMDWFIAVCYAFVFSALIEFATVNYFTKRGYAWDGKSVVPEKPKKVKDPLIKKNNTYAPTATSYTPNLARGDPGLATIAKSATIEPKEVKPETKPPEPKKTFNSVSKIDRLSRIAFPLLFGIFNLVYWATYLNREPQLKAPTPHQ
T1 sequence (P18507 whole entry): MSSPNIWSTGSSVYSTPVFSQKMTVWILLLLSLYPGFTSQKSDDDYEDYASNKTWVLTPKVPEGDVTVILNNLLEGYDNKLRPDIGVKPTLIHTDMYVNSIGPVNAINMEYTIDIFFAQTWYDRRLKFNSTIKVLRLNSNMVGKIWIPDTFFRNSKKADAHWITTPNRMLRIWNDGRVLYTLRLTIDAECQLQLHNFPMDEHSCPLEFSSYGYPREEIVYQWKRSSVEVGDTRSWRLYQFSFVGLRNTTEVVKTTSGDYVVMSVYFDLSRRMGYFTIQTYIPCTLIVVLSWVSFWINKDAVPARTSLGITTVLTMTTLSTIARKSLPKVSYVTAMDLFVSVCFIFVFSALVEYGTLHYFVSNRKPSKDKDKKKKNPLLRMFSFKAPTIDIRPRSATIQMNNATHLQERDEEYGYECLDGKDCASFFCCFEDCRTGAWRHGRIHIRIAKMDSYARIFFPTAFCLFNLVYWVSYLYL
T1 sequence (P28472 whole entry): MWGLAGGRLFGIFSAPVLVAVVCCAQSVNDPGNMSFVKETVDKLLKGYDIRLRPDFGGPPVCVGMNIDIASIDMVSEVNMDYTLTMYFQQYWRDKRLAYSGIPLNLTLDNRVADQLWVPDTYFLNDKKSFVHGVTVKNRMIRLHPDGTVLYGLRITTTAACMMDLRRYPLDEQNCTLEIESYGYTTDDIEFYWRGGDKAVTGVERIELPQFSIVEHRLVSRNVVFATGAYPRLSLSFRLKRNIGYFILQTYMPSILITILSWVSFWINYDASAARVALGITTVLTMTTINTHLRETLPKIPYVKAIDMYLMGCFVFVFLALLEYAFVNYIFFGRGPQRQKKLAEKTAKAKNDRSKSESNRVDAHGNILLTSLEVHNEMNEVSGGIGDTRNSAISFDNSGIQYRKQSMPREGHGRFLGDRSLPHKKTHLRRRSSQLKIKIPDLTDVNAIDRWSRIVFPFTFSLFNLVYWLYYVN
In short: (§1)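 Human recombinant GABAA receptors (α1 or α3 with β3γ2) stably expressed in L(tk⁻) cells; affinity measured as displacement of [³H]Ro15-1788. Values are mean±SD of 2–10 separate determinations.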

[2] = biological target: T2, Gamma-aminobutyric acid receptor subunit alpha-3 (Homo sapiens) (UniProt P34903); assay: Efficacy at Gamma-aminobutyric acid A receptor, alpha 3-ion channel relative to chlorodiazepoxide.
T2 sequence (whole entry): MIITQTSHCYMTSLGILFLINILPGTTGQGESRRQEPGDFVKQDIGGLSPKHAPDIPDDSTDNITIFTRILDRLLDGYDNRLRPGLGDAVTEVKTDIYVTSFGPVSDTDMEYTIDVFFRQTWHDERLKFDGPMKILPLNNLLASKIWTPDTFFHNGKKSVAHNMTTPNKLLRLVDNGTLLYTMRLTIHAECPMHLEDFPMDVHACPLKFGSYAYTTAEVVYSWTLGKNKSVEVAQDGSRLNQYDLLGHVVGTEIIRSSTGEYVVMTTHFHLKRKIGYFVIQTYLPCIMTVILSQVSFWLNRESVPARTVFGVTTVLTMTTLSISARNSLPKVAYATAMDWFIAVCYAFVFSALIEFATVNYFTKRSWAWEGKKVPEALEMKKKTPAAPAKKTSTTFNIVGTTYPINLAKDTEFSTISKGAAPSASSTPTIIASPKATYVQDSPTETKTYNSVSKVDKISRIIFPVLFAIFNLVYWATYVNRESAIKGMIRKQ
In short: (§2)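 Human recombinant GABAA receptors, α1 or α3 with β3γ2, stably expressed in L(tk⁻) cells. Chloride ion flux modulated by test compound at approximately 1000×Ki, in the presence of GABA at an EC20-equivalent concentration. Efficacy expressed relative to full agonist chlordiazepoxide (=1.0), from at least seven independent experiments; some compounds measured instead by whole-cell patch-clamp current at GABA EC20.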

[3] = biological target: T3, GABA-A receptor; alpha-3/beta-3/gamma-2 (Homo sapiens, UniProt P18507+P28472+P34903); assay: Binding affinity at human recombinant gamma-aminobutyric-acid A receptor alpha-3-beta-3-gamma-2 expressed in L(tk) cells by [3H]Ro-151788 displacement.; format: cell-based; in short: as §1
T3 sequence (P18507 whole entry): T1 sequence (P18507 whole entry)
T3 sequence (P28472 whole entry): T1 sequence (P28472 whole entry)
T3 sequence (P34903 whole entry): T2 sequence (whole entry)

[4] = biological target: T4, Gamma-aminobutyric acid receptor subunit alpha-1 (Homo sapiens) (UniProt P14867); assay: Efficacy at gamma-aminobutyric acid A receptor, alpha 1-ion channel relative to chlorodiazepoxide.; in short: as §2
T4 sequence (whole entry): T1 sequence (P14867 whole entry)

[5] = Oral bioavailability in dog; format: ADME, organism-based, Canis lupus familiaris; settings: in vivo
[6] = Oral bioavailability in rat; format: ADME, organism-based; settings: in vivo
[7] = biological target: Gamma-aminobutyric acid receptor subunit alpha-4 (Homo sapiens, UniProt P48169); assay: Displacement of [3H]Ro-151788 from human GABA-A receptor alpha4 subunit expressed in L(tk) cells; format: cell-based
[8] = biological target: Gamma-aminobutyric acid receptor subunit alpha-6 (Homo sapiens, UniProt Q16445); assay: Displacement of [3H]Ro-151788 from human GABA-A receptor alpha6 subunit expressed in L(tk) cells; format: cell-based
[9] = biological target: T5, Gamma-aminobutyric acid receptor subunit alpha-5 (Homo sapiens, UniProt P31644); assay: Displacement of [3H]-Ro-15-1788 from human GABA-A receptor alpha5 subunit expressed in L(tk) cells; format: cell-based
T5 sequence (P31644 whole entry): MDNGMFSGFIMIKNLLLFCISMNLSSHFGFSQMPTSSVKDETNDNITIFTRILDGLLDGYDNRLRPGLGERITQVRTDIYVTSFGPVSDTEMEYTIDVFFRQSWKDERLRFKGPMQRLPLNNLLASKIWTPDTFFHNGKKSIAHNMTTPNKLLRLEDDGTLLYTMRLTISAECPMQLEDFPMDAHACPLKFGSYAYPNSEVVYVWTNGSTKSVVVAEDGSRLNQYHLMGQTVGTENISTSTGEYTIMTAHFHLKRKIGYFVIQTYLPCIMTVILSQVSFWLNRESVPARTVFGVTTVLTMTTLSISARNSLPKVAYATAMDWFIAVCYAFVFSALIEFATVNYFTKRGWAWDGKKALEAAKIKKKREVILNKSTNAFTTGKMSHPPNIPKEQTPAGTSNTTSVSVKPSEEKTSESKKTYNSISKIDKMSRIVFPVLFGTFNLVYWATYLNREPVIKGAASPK

[10] = biological target: T1, GABA-A receptor; alpha-1/beta-3/gamma-2; assay: Displacement of [3H]Ro-151788 from human GABA-A receptor alpha-1-beta-3-gamma-2 subunits expressed in L(tk) cells; format: cell-based; in short: as §1
[11] = biological target: T6, Gamma-aminobutyric acid receptor subunit alpha-2 (Homo sapiens, UniProt P47869); assay: Displacement of [3H]Ro-151788 from human GABA-A receptor alpha2 subunit expressed in L(tk) cells; format: cell-based
T6 sequence (P47869 whole entry): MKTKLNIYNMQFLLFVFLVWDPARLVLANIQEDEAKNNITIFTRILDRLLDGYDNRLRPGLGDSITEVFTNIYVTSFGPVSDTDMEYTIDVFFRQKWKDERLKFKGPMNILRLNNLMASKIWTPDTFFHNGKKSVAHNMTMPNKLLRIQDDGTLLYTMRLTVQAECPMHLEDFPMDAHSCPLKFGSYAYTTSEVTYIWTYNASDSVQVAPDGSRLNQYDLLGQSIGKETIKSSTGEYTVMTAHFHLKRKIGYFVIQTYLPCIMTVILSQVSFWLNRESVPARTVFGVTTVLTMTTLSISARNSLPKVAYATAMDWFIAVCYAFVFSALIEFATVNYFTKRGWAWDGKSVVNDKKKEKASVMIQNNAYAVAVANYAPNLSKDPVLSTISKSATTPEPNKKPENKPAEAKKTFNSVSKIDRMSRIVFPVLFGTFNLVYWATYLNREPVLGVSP

Sequence of Gamma-aminobutyric acid receptor subunit alpha-6 (Q16445 whole entry): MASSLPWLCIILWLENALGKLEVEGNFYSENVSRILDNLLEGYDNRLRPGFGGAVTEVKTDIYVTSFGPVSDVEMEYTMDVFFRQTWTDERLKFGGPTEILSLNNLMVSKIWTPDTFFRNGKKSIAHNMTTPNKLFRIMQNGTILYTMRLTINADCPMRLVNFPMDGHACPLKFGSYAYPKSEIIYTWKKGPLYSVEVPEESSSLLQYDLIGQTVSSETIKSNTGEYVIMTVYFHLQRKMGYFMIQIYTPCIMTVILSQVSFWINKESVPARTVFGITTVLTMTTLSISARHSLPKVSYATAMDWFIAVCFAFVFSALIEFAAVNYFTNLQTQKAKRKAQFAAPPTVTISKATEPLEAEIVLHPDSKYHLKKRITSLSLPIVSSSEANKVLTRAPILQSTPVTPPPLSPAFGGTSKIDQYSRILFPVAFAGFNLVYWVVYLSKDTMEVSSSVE
Sequence of Gamma-aminobutyric acid receptor subunit alpha-4 (P48169 whole entry): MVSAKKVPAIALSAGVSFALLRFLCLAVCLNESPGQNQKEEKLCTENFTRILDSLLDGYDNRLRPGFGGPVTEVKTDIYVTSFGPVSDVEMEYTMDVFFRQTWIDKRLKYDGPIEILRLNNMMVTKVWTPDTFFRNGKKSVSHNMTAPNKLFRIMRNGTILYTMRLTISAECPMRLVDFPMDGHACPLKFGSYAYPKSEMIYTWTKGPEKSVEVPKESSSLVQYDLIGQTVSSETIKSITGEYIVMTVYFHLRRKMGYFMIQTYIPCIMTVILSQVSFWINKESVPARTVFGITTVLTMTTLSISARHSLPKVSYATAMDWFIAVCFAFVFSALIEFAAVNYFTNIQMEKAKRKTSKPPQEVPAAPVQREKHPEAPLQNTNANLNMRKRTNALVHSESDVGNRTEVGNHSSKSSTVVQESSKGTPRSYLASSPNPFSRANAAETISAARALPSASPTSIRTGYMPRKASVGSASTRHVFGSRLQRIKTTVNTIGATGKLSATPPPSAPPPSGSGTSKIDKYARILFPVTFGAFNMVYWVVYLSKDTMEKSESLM

| Compound | Ki [1] [nM] | Efficacy [2] | Ki [3] [nM] | Efficacy [4] | bioavailability [5] [%] | bioavailability [6] [%] | Ki [7] [nM] | Ki [8] [nM] | Ki [9] [nM] | Ki [10] [nM] | Ki [11] [nM] |
| --- | --- | --- | --- | --- | --- | --- | --- | --- | --- | --- | --- |
| Cc1csc(-c2cc(-c3cccnn3)c3n(c2=O)CCCc2ccncc2-3)n1 | 26.1 | -0.44 | 17.3 | -0.33 | – | – | – | – | – | – | – |
| Cc1csc(-c2cc(-c3ccncn3)c3n(c2=O)CCCc2ccncc2-3)n1 | 12.2 | 0.32 | 8.5 | 0.03 | – | – | – | – | – | – | – |
| Cc1csc(-c2cc(-c3c(C)noc3C)c3n(c2=O)CCCc2ccncc2-3)n1 | 4.6 | 0.41 | 3.1 | -0.11 | – | – | – | – | – | – | – |
| Cc1csc(-c2cc(-c3ccnnc3)c3n(c2=O)CCCc2ccncc2-3)n1 | 8.3 | 0.2 | 5 | -0.41 | – | – | – | – | – | – | – |
| Cc1csc(-c2cc(-c3ccoc3)c3n(c2=O)CCCc2ccncc2-3)n1 | 3.9 | 0.05 | 4.4 | 0.04 | – | – | – | – | – | – | – |
| Cc1csc(-c2cc(-c3ccc4ccccc4c3)c3n(c2=O)CCCc2ccncc2-3)n1 | > 33 | – | > 33 | – | – | – | – | – | – | – | – |
| Cc1csc(-c2cc(-c3nccn3C)c3n(c2=O)CCCc2ccncc2-3)n1 | – | -0.01 | 16.8 | -0.33 | – | – | – | – | – | 14.3 | – |
| Cc1csc(-c2cc(-c3ccc[nH]3)c3n(c2=O)CCCc2ccncc2-3)n1 | 7.8 | 0.41 | 4.2 | -0.21 | – | – | – | – | – | – | – |
| Cc1csc(-c2cc(-c3ccn(C)n3)c3n(c2=O)CCCc2ccncc2-3)n1 | 10 | 0.47 | 20 | 0.29 | – | – | – | – | – | – | – |
| Cc1csc(-c2cc(-c3ccc(C(C)(C)C)cc3)c3n(c2=O)CCCc2ccncc2-3)n1 | > 33 | – | > 33 | – | – | – | – | – | – | – | – |
| Cc1csc(-c2cc(-c3cncnc3)c3n(c2=O)CCCc2ccncc2-3)n1 | 21.1 | 0.16 | 9 | -0.03 | – | – | – | – | – | – | – |
| Cc1csc(-c2cc(-c3ccc(C#N)cc3)c3n(c2=O)CCCc2ccncc2-3)n1 | 5.4 | 0.39 | 3.1 | -0.04 | – | – | – | – | – | – | – |

These reach a lower Ki [3]. Values come first.

| Ki [1] [nM] | Efficacy [2] | Ki [3] [nM] | Efficacy [4] | bioavailability [5] [%] | bioavailability [6] [%] | Ki [7] [nM] | Ki [8] [nM] | Ki [9] [nM] | Ki [10] [nM] | Ki [11] [nM] | Compound |
| --- | --- | --- | --- | --- | --- | --- | --- | --- | --- | --- | --- |
| 5 | 0.48 | 3 | 0.56 | – | – | – | – | – | – | – | Cc1csc(-c2cc(-c3ccccc3F)c3n(c2=O)CCCc2ccncc2-3)n1 |
| 4 | 0.46 | 3 | 0 | – | – | – | – | – | – | – | Cc1csc(-c2cc(-c3cccn3C)c3n(c2=O)CCCc2ccncc2-3)n1 |
| 5.3 | -0.02 | 2.4 | -0.16 | – | – | – | – | – | – | – | Cc1csc(-c2cc(-c3cccnc3)c3n(c2=O)CCCc2ccncc2-3)n1 |
| 1.5 | 0.36 | 1.2 | 0.08 | – | – | – | – | – | – | – | Cc1csc(-c2cc(-c3ccccc3C)c3n(c2=O)CCCc2ccncc2-3)n1 |
| 1.3 | 0.45 | 0.5 | 0 | 20 | 28 | 27.9 | 65.9 | > 33.3 | – | – | Cc1csc(-c2cc(-c3ccncc3)c3n(c2=O)CCCc2ccncc2-3)n1 |
| – | 0.26 | 0.4 | 0.17 | – | – | – | – | – | 0.2 | – | Cc1csc(-c2cc(-c3ccc(Cl)cc3)c3n(c2=O)CCCc2ccncc2-3)n1 |
| 0.7 | 0.32 | 0.4 | 0.1 | – | – | – | – | – | – | 0.3 | Cc1csc(-c2cc(-c3ccccc3)c3n(c2=O)CCCc2ccncc2-3)n1 |
